From PubChem BioAssay AID743247 (Broad Institute, 2014)
Hit rate of the full screen: of about 350,000 compounds, about 300 (0.086%) were called active. The sample as a whole holds a higher share of actives than the screen did. Unmarked numbers belong to inactive results.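 How the source made its calls: active means mean inhibition across replicates of 30% or more, regardless of how many single replicates reach that level; inconclusive means mean under 30% yet at least half of replicates reach 30%; inactive means the rest.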

test: inhibitors of fibronectin matrix deposition, primary screen, AH1F cells, Alexa488-fibronectin fluorescence, plate reader (AID 743247); conditions: AH1F fibroblasts, overnight, at 12.6 µM, active compounds read high;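 further: positive control wells lacked labelled fibronectin entirely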
Procedure, shortened: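 Test system: AH1F fibroblast monolayer depositing Alexa488-labelled fibronectin into matrix. Input: 10000 cells per well. Technique: fluorescence, ex 485 nm, em 525 nm. Buffer or medium: DMEM plus 2% serum, read in PBS. Timing: 1 h cell adhesion before compound, then overnight fibronectin incubation. Compound: single dose, pinned. Read-out basis: inhibition from reduced deposited-fibronectin fluorescence.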

Row | Structure (SMILES) | inhibition
1 | CO[C@H]1CN(C)C(=O)c2ccc(NC(=O)C3CC3)cc2OC[C@@H](C)N(C(=O)c2ccccn2)C[C@@H]1C | 2.68%
2 | CC(C)C#Cc1ccc2c(c1)O[C@@H](CN(C)C(=O)C1CCC1)[C@@H](C)CN([C@@H](C)CO)S2(=O)=O | -2.23%
3 | CC(=O)N1[C@H](CNC(=O)CN(C)C)[C@H](c2ccc(C3=CCCC3)cc2)[C@@H]1CO | 13.6%
4 | C[C@H](CO)N1C[C@H](C)[C@@H](CN(C)S(C)(=O)=O)Oc2cc(C#CC3CC3)ccc2S1(=O)=O | 5.58%
5 | CCc1nc2c(OCCc3cccc(OC)c3)cccn2c1N(C)C(=O)c1ccc(C)cc1 | 30.8% (active)
6 | COc1ccc(S(=O)(=O)N2C[C@@H](O)COC[C@H]3O[C@@H](CC(=O)NCCN4CCCCC4)CC[C@@H]32)cc1 | -7.51%
7 | COc1ccc(S(=O)(=O)Nc2ccc3c(c2)C(=O)N(C)C[C@@H](OC)[C@H](C)CN(C(=O)NC(C)C)[C@H](C)CO3)cc1 | 6.84%
8 | CN(C)C(=O)C[C@H]1C[C@H]2c3cc(NC(=O)Nc4ccccc4F)ccc3O[C@H]2[C@@H](CO)O1 | -8.8%
9 | CC(=O)N1[C@H](CO)[C@@H](c2ccc(-c3ccc(F)cc3)cc2)[C@H]1CNC(=O)C1CC1 | -16%
10 | CC(=O)c1ccc(Nc2nc(C(N)c3ccccc3Cl)cs2)cc1 (configuration not stated) | -5.17%
11 | C[C@@H]1C(=O)N[C@H](c2ccc3c(c2)OCO3)CC=CC[C@H](C)Oc2ccccc2C(=O)N1C (mixture of isomers) | -8.64%
12 | O=C(C[C@H]1C[C@H]2c3cc(NC(=O)NC4CCCC4)ccc3O[C@H]2[C@@H](CO)O1)NCc1ccc(-c2ccccc2)cc1 | -25.6%
13 | Cc1ccccc1S(=O)(=O)N[C@@H]1CC[C@@H](CCNS(=O)(=O)c2cccc(F)c2)O[C@H]1CO | -1.75%
14 | CCCc1cn(CC[C@H]2CC[C@@H](NC(=O)C3CCOCC3)[C@@H](CO)O2)nn1 | 0.091%
15 | CN1C(=O)c2cc(NC(=O)c3cccs3)ccc2OC[C@H]2O[C@@H](CC(=O)NCC3CC3)CC[C@@H]21 | -3.33%
16 | O=C1C[C@@H](c2ccccc2)C(=O)N[C@H](c2ccc(F)cc2)C/C=C\CCN1 | -8.29%
17 | CC(C)NC(=O)N(C)C[C@H]1Oc2c(cccc2N(C)C)C(=O)N(C)C[C@H]1C | 0.739%
18 | C[C@H](CO)N1C[C@H](C)[C@@H](CN(C)C(=O)Nc2cccc(F)c2)OCc2ccccc2-c2ccccc2C1=O | 6.45%
19 | O=C(C[C@H]1C[C@H]2c3cc(NC(=O)CC4CC4)ccc3O[C@H]2[C@H](CO)O1)NCc1cc(F)ccc1F | -4.07%
20 | O=C(c1cccnc1)N1C[C@H]2[C@@H](c3ccccc31)[C@H](CO)N2C(=O)C1CC1 | 7.1%
21 | COc1ccc2c3c(n(C)c2c1)[C@@H](CO)N(Cc1ccncc1)CC31CN(C(=O)Nc2cccc(F)c2)C1 | -9.67%
22 | Cc1ccc(-n2ncc3c(=O)[nH]cnc32)c(C)c1 | -2.15%
23 | CCCNC(=O)Nc1ccc2c(c1)C(=O)N(C)C[C@@H](OC)[C@@H](C)CN(Cc1ccccn1)[C@@H](C)CO2 | 0.86%

Row | Structure (SMILES) | inhibition
24 | COc1ccc(-c2ccccc2[C@H]2[C@@H](CO)N(C(=O)c3cccnc3)[C@H]2C#N)cc1 | 0.791%
25 | COc1cccc(C(=O)Nc2ccc3c(c2)C(=O)N(C)[C@H]2CC[C@@H](CC(=O)N[C@H](C)c4ccccc4)O[C@H]2CO3)c1 | 1.83%
26 | O=C(C[C@H]1CC[C@@H]2[C@H](COC[C@H](O)CN2CCC(F)(F)F)O1)NCC1CC1 | -3.5%
27 | O=C1CCCCn2nncc2COC[C@@H](Cc2ccccc2)N1 | 5.42%
28 | CC(=O)Nc1ccc2c(c1)CC(=O)N(C)C[C@H](C)[C@H](CN(C)S(C)(=O)=O)O2 | -0.444%
29 | Cc1ccc(Nc2nc(N)nc(CSc3nnc(C)s3)n2)cc1 | -6.84%
30 | C[C@@H](C(=O)N(C)C[C@H]1OCc2ccccc2-c2c(n(C)c3ccccc23)C(=O)N([C@@H](C)CO)C[C@@H]1C)c1ccccc1 | -2.51%
31 | O=C(O)C[C@H]1C=C[C@@H](NC(=O)Nc2cc(F)ccc2F)[C@@H](CO)O1 | -9.56%
32 | O=C(C1CCCCC1)N1CC2(C1)[C@H](c1ccccc1)[C@H](CO)N2CC1CCCC1 | -10.3%
33 | O=C1[C@H](Cc2ccc(C(F)(F)F)cc2)CCn2nncc2COC[C@@H]2CCCCN12 | 4.17%
34 | O=C(N[C@@H]1CC[C@H](CCn2cc(-c3ccccc3)nn2)O[C@H]1CO)c1cnccn1 | 15%
35 | COc1ccc(Nc2nc(N)nc(CSC(=S)N3CCC(C)CC3)n2)cc1 | 4.46%
36 | CS(=O)(=O)N1C[C@@H]2C(c3ccccc3)[C@H](C1)N2CC(F)(F)F (some centres not stated) | -13.1%
37 | C[C@H]1CN([C@@H](C)CO)C(=O)c2cccc(NC(=O)CCCCCC(=O)Nc3ccccc3N)c2O[C@@H]1CN(C)C(=O)NC1CCCCC1 | 17%
38 | CNC[C@H]1Oc2ccccc2CC(=O)N(C)C[C@H]1C | -0.894%
39 | COc1ccccc1NC(=O)N[C@H]1CC[C@H](CCNC(=O)Cc2ccccn2)O[C@@H]1CO | 1.21%
40 | CO[C@H]1CN(C)C(=O)c2ccc(NC(=O)Nc3ccccc3)cc2OC[C@@H](C)N(C(=O)CC2CC2)C[C@@H]1C | -8.75%
41 | O=C(C[C@@H]1CC[C@@H]2[C@H](COC[C@@H](O)CN2C(=O)c2ccccc2F)O1)N1CCOCC1 | -11.5%
42 | N#Cc1ccc(-c2ccc(C3[C@@H]4CN(S(=O)(=O)c5cccc(Cl)c5)C[C@H]3N4)cc2)cc1 (some centres not stated) | -6.82%
43 | COCC(=O)Nc1ccc2c(c1)OC[C@@H](C)N(Cc1ccccc1C(=O)O)C[C@@H](C)[C@H](OC)CN(C)C2=O | -5.62%
44 | CCC(=O)N(C)C[C@H]1Oc2ncc(-c3ccc(C#N)cc3)cc2C(=O)N([C@@H](C)CO)C[C@H]1C | -1.88%
45 | CC(=O)Nc1cccc2c1O[C@@H](CN(C)C(C)=O)[C@@H](C)CN(C)C2=O | -3.62%
46 | C[C@H]1CCCCO[C@@H](CN(C)C(=O)Nc2ccccc2)[C@@H](C)CN([C@@H](C)CO)C(=O)c2cc(NC(=O)CCC(F)(F)F)ccc2O1 | -5.23%

Row | Structure (SMILES) | inhibition
47 | O=C(NC1=CC(=O)c2ccccc2C1=O)c1ccccc1 | 62.2% (active)
48 | O=C1N[C@H](c2ccccc2)COCc2cn(nn2)CC[C@H]1Cc1cccc(Cl)c1 | -1.96%
49 | O=C(CCN1CCN(C/C=C/c2ccccc2)CC1)Nc1ccccc1Cl | 15.1%
50 | C[C@H](CO)N1C[C@H](C)[C@H](CN(C)Cc2ccc(C(F)(F)F)cc2)OCCCC[C@H](C)Oc2ccc(NS(=O)(=O)c3ccc(Cl)cc3)cc2C1=O | -21%
51 | CC(=O)c1ccc(Nc2nc(C(N)c3ccccc3)cs2)cc1 (configuration not stated) | 30.3% (active)
52 | CN(C)C(=O)c1ccc(-c2ccc(C3[C@@H]4CN(S(=O)(=O)c5cccc(Cl)c5)C[C@H]3N4)cc2)cc1 (some centres not stated) | -2.13%
53 | CCc1nc2c(OCCOc3ccccc3)cccn2c1N(C)C(=O)c1ccccc1F | -0.297%
54 | COc1ccc2c3c([nH]c2c1)[C@@H](CO)N(Cc1ccccc1)CC31CCN(Cc2cncnc2)CC1 | -11.5%
55 | COc1ccc2c3c(n(C)c2c1)[C@H](CO)N(C)CC31CN(S(=O)(=O)c2cccc(C)c2)C1 | 11.9%
56 | Cc1ccc(Nc2nnc(SC(C)C(=O)NC3CC3)s2)cc1 (configuration not stated) | 9.55%
57 | COc1ccc2c3c(n(C)c2c1)[C@H](CO)N(C(=O)c1ccncc1)CC31CCN(CC2CC2)CC1 | -1.91%
58 | C[C@@H]1CN([C@@H](C)CO)C(=O)c2c(c3ccccc3n2C)-c2ccccc2CO[C@H]1CN(C)C(=O)N[C@H](C)c1ccccc1 | -3.56%
59 | COc1ccc(-c2ccc3c(c2)O[C@@H](CN(C)CC2CCOCC2)[C@@H](C)CN([C@@H](C)CO)S3(=O)=O)cc1 | 5.61%
60 | O=C(C[C@H]1CC[C@@H]2[C@H](COC[C@@H](O)CN2CC2CC2)O1)NCC1CC1 | -7.99%
61 | CCCNC(=O)Nc1ccc2c(c1)C(=O)N(C)[C@H]1CC[C@H](CC(=O)NC3CCC3)O[C@H]1CO2 | -3.4%
62 | CC(C)NC(=O)N[C@@H]1CC[C@H](CC(=O)NC2Cc3ccccc3C2)O[C@H]1CO | 10.9%
63 | CC(C)NC(=O)Nc1cccc2c1O[C@@H](CN(C)C(=O)NC(C)C)[C@@H](C)CN(C)C2=O | 3.55%
64 | COc1cccc(-c2cnc3c(c2)C(=O)N([C@@H](C)CO)C[C@@H](C)[C@@H](CN(C)Cc2ccc(C(=O)O)cc2)O3)c1 | -19.8%
65 | C/C=C/c1ccc2c(c1)O[C@H](CN(C)C(=O)Nc1ccc(OC)cc1)[C@@H](C)CN([C@H](C)CO)S2(=O)=O | 9.72%
66 | O=C(C[C@@H]1C=C[C@@H](NC(=O)c2cccnc2)[C@H](CO)O1)NCc1ccncn1 | 11.1%
67 | O=C(C1CCOCC1)N1CC(=O)N2[C@H](CO)[C@@H](c3ccc(C#CC4CCCC4)cc3)[C@H]2C1 | -4.97%
